Measurements from different studies.

COCC(=O)N1CCc2[nH]c3c(Cl)c(Cl)ccc3c2[C@@H]1C — Tmax (C57BL/6 mouse; blood; intravenous; 1 mg/kg): 5 min
CN(C)C(=O)c1cc2cnc(Nc3ccc(-c4ccc5c(=O)cc(N6CCOCC6)oc5c4)cc3)nc2n1C1CCCC1 — Tmax (BALB/c mouse; plasma; oral; 20 mg/kg): 24 min
OCc1ccc(-c2nn(Cc3ccccc3)c3ccccc23)o1 — Tmax (male CD-1 mouse; plasma; intraperitoneal; 30 mg/kg): 15 min
Cc1ccc2c(c1)C(=O)[C@]1(O)CCN(c3ccc4nc(C)ccc4c3)C1=N2.Cl — Tmax (mouse; brain; subcutaneous; 5 mg/kg): ≤ 10 min
COC1=CC(c2ccc[nH]2)=N/C1=C\c1cc(Cc2ccc(OC(F)(F)F)cc2)c(C)[nH]1.Cl — Tmax (male CD-1 mouse; plasma; oral; 40 mg/kg; single dose): 1440 min
Cc1[nH]c(C)c(S(=O)(=O)Nc2ccc(C(F)(F)F)c(Cl)c2)c1C(=O)N1CCC(F)(F)C1 — Tmax (male CD-1 mouse; plasma; intraperitoneal; 40 mg/kg): 60 min
Cc1ccc(N(c2ccc(NC(=O)CN(C)c3ccccc3N3CCCC3=O)cc2)C(C)C)cc1 — Tmax (male CD-1 mouse; plasma; oral; 20 mg/kg): 40.2 min
COC1=CC(c2ccc[nH]2)=N/C1=C\c1[nH]c(Cc2ccc(OC(F)(F)F)cc2)cc1Cc1ccc(OC(F)(F)F)cc1 — Tmax (male CD-1 mouse; liver; oral; 40 mg/kg; single dose): 240 min
NCc1ccc(-c2nn(Cc3ccncc3)c3ccccc23)o1 — Tmax (male CD-1 mouse; plasma; intraperitoneal; 30 mg/kg): 19.8 min
Cc1ccc(OCC(=O)N[C@@H](Cc2c[nH]c3ccccc23)C(=O)OC(C)C)cc1 — Tmax (male Sprague-Dawley mouse; plasma; oral; 20 mg/kg): 72 min
NCc1ccc(-c2nn(Cc3ccccc3)c3ccccc23)o1 — Tmax (male CD-1 mouse; plasma; oral; 10 mg/kg): 30 min
CCOC(=O)c1c(NC(=O)CNC(C)C)sc2c1CCCCC2 — Tmax (male mouse; plasma; intraperitoneal; 5 mg/kg; single dose): 11.6 min
COc1ccc(C[C@H](NC(=O)[C@H](C)NC(=O)CN2CCOCC2)C(=O)N[C@@H](Cc2ccccc2)C(=O)C2(C)CO2)cc1 (stereo in doubt) — Tmax (mouse; plasma; oral; 20 mg/kg; single dose): 18 min
Cc1nc2ccc(OCc3ccc(C(F)(F)F)cc3)cc2[nH]1 — Tmax (male BALB/c mouse; plasma; oral; 10 mg/kg): 15 min
